Laboratory results published in paper PMC8123931 (Nature chemical biology, 2020).

How the values were obtained:
[1] = tested on: MaMTH stable bait cells; experiment: Reporter cell viability; format: cell-based
Summary of the method: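 MaMTH stable bait cells seeded at 10,000 cells/well in 96-well plates. Next day treated across a dose range of test compound, with 0.5 μg/mL tetracycline to induce bait expression. Viability measured by CellTiter-Glo luminescence after 72 h of drug exposure.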

[2] = tested on: PC9 EGFR ex19del/T790M/C797S cells; experiment: Western analysis of EGFR activation and downstream signalling; format: cell-based; settings: for EGFR activation and signalling through ERK and AKT: 20 µM; for EGFR activation and signalling through ERK and AKT / EGFR phosphorylation/activation / phosphorylation of downstream signalling partners: 2 hours treatment; for potency towards mutant EGFR relative to EMI1: 10 µM dose; for EGFR phosphorylation/activation: compared with PC9 ex19del cells; for phosphorylation of downstream signalling partners: triple mutant cells
[3] = tested on: PC9 EGFR ex19del/T790M/C797S cells; experiment: Microtubule imaging; format: cell-based
[4] = target: T1, EGFR L858R/T790M/C797S (Homo sapiens, UniProt P00533, C797S/L858R/T790M); experiment: MaMTH-DS assay and screen, EGFR L858R/T790M/C797S bait with Shc1 prey; format: cell-based
[5] = tested on: RTK bait (MET, FGFR4, AXL, ALK, EGFR); settings: for bait expression: EGFR WT and mutant baits
[6] = target: T2, AXL (Homo sapiens, UniProt P30530); experiment: MaMTH-DS assay, AXL bait with Shc1 prey; format: cell-based; settings: dose response
T2 sequence (P30530 26-894): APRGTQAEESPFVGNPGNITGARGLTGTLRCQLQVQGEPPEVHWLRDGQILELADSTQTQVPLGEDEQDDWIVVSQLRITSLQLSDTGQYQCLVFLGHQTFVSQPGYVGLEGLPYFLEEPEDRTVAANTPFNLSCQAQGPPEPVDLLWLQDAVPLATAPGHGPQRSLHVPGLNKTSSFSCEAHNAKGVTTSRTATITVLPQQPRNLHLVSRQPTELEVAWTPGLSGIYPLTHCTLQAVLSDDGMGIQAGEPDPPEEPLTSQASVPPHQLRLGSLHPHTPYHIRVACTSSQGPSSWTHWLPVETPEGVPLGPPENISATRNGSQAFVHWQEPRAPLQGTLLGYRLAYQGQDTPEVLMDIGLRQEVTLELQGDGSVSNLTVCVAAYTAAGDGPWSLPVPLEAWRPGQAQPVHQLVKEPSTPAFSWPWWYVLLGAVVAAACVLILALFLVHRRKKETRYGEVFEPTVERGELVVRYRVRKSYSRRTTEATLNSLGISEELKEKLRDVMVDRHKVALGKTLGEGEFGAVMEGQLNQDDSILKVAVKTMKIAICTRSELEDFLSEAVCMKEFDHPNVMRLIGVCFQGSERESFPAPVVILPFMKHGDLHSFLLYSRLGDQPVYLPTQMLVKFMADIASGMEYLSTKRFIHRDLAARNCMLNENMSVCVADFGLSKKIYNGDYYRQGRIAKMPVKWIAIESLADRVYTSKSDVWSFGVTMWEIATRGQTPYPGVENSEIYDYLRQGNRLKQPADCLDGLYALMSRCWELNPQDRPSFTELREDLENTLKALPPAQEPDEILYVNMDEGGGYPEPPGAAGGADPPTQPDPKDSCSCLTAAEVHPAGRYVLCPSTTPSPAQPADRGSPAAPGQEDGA

[7] = tested on: A549 EGFR WT cells; experiment: Caspase 3 and 7 assay; format: cell-based; settings: 72 hours of drug treatment
Summary of the method: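 A549 cells were plated in 384-well plates at 5,000 cells per well and exposed to test compound for 72 h. Caspase 3 and 7 activity was then read by luminescence using the Caspase-Glo 3/7 reagent.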

[8] = target: EGFR ex19del/T790M/C797S (Homo sapiens, UniProt P00533, C797S/DEL746-750/T790M); experiment: In vitro kinase assay, recombinant kinase domain; format: biochemical; settings: 100 µM ATP
[9] = target: EGFR ex19del/T790M (Homo sapiens, UniProt P00533, DEL746-750/T790M); experiment: In vitro kinase assay, recombinant EGFR double mutant; format: biochemical
[10] = target: EGFR L858R/T790M (Homo sapiens, UniProt P00533, L858R/T790M); experiment: as above; format: biochemical
[11] = tested on: PC9 EGFR ex19del/T790M/C797S cells; experiment: Caspase 3 and 7 assay; format: cell-based; settings: 72 hours of drug treatment
[12] = target: wild-type EGFR (Homo sapiens, UniProt P00533); experiment: In vitro kinase assay, recombinant kinase domain; format: biochemical; settings: 100 µM ATP
[13] = target: T1, EGFR L858R/T790M/C797S; experiment: In vitro kinase assay, recombinant kinase domain; format: biochemical; settings: 100 µM ATP
[14] = target: EGFR L858R (Homo sapiens, UniProt P00533, L858R); experiment: In vitro kinase assay, recombinant EGFR single mutant; format: biochemical; settings: compared with triple mutants
[15] = tested on: EGFR ex19del; experiment: as above; format: biochemical; settings: compared with triple mutants
[16] = tested on: PC9 EGFR ex19del/T790M/C797S organoids; experiment: Organoid viability assay; format: cell-based
[17] = tested on: HEK293 EGFR L858R/T790M/C797S cells; experiment: EGFR localization and endosomal trafficking; format: cell-based
[18] = tested on: HEK293 EGFR L858R/T790M/C797S cells; experiment: Cell surface biotinylation assay; format: cell-based; settings: 5 µM compound, 2 hours
[19] = tested on: HEK293 EGFR WT cells; experiment: EGFR localization and endosomal trafficking; format: cell-based; settings: 1 µM compound, 30 minutes EGF

C=CC(=O)Nc1cccc(C)c1Nc1ncc2cc(-c3c(Cl)c(OC)cc(OC)c3Cl)ccc2n1 [BLU9931]
reporter cell viability ([1]; FGFR4 bait cells): no effect on reporter cell viability

COc1cc2c(c(OC)c1OC)-c1ccc(OC)c(=O)cc1[C@@H](NC(C)=O)CC2 [Colchicine]
EGFR activation and signalling through ERK and AKT [2]: not evident

CC(=O)O[C@@]12CO[C@@H]1C[C@H](O)[C@@]1(C)C(=O)[C@H](O)C3=C(C)[C@@H](OC(=O)[C@H](O)[C@@H](NC(=O)OC(C)(C)C)c4ccccc4)C[C@@](O)([C@@H](OC(=O)c4ccccc4)[C@H]21)C3(C)C [Docetaxel]
EGFR activation and signalling through ERK and AKT [2]: not evident

CCN(CC)c1ccc2cc(-c3nc4cc(C)ccc4o3)c(=O)oc2c1 [EMI48]
potency towards mutant EGFR relative to EMI1 [2]: greater potency towards mutant EGFR than EMI1 | interphase microtubules and spindle formation [3]: did not affect interphase microtubules, nor have an effect on spindle formation

CCN(CC)c1cc2oc(=O)c(-c3nc4ccccc4o3)cc2cc1C [EMI56]
potency towards mutant EGFR relative to EMI1 [2]: greater potency towards mutant EGFR than EMI1 | interphase microtubules and spindle formation [3]: did not affect interphase microtubules, nor have an effect on spindle formation

COC(=O)Nc1nc2ccc(C(=O)c3cccs3)cc2[nH]1 [Nocodazole]
EGFR activation and signalling through ERK and AKT [2]: not evident

COc1cc(OC)c(/C=C/S(=O)(=O)Cc2ccc(OC)c(NCC(=O)O)c2)c(OC)c1 [Rigosertib]
EGFR activation and signalling through ERK and AKT [2]: not evident

CC1(COc2ccc3c(c2)ncn3-c2ccc3cccc(N4CCC(N)CC4)c3n2)COC1 [crenolanib]
interaction of Shc1 with EGFR L858R/T790M/C797S (in words) [4]: none were found to target the EGFR C797S triple mutant

C[C@@H](Oc1cc(-c2cnn(C3CCNCC3)c2)cnc1N)c1c(Cl)ccc(F)c1Cl [crizotinib]
reporter cell viability ([1]; MET bait cells): not due to a loss in cell viability

C#Cc1cccc(Nc2ncnc3cc(OCCOC)c(OCCOC)cc23)c1 [erlotinib]
bait expression [5]: no effect of TKIs on bait expression | AXL activity (interaction with Shc1) [6]: not erlotinib control | reporter cell viability ([1]; EGFR WT and mutant bait cells): not due to a reduction in reporter cell viability

COc1cc2c(Oc3ccc(NC(=O)C4(C(=O)Nc5ccc(F)cc5)CC4)cc3F)ccnc2cc1OCCCN1CCOCC1 [foretinib]
bait expression level ([5]; AXL bait): not altered by compound | AXL activity (interaction with Shc1) [6]: strongly reduced, in a dose-dependent manner | reporter cell viability ([1]; AXL bait cells): cell viability was unaffected

CCc1nc(C(N)=O)c(Nc2ccc(N3CCC(N4CCN(C)CC4)CC3)c(OC)c2)nc1NC1CCOCC1 [gilteritinib]
caspase 3/7 activity [7]: not in A549 epithelial cells carrying EGFR WT | IC50 values, inhibition of kinase domain (in words) [8]: low nanomolar range | activity against double mutant [9]: moderate to strong activity | activity against double mutant [10]: moderate to strong activity | caspase 3/7 activity [11]: induced caspase 3 and 7 activity | activity towards triple mutants compared with WT EGFR [12]: significantly more potent activity towards the mutants than WT EGFR | IC50 values, inhibition of kinase domain (in words) [13]: low nanomolar range | EGFR phosphorylation/activation [2]: reduced EGFR phosphorylation/activation in PC9 ex19del/T790M/C797S triple mutant cells more strongly | phosphorylation of downstream signalling partners [2]: more potently reducing pAKT levels | activity against single mutant [14]: less effective | activity against single mutant [15]: less effective | organoid viability / growth [16]: potently affected the growth of PC9 triple mutant organoids | interaction of Shc1 with EGFR L858R/T790M/C797S (in words) [4]: potent and highly specific inhibitor of the EGFR triple mutant

CO[C@@H]1[C@H](N(C)C(=O)c2ccccc2)C[C@H]2O[C@]1(C)n1c3ccccc3c3c4c(c5c6ccccc6n2c5c31)C(=O)NC4 [midostaurin]
caspase 3/7 activity [7]: not in A549 epithelial cells carrying EGFR WT | EGF accumulation in EEA1-positive early endosomes ([17]; 1 µM compound, 30 minutes EGF): significantly reduced EGF accumulation in EEA1-positive early endosomes | overall amount of EGFR pY1068 localized to EEA1-positive endosomes ([17]; 1 µM compound, 30 minutes EGF): significantly reduced the overall amount of EGFR pY1068 localized to EEA1-positive endosomes | average amount of activated EGFR per endosome ([17]; 30 min EGF): reduced the amount of activated EGFR per endosome | number of early endosomes carrying activated EGFR ([17]; 30 min EGF): had no effect on total endosome number | activity against double mutant [9]: moderate to strong activity | activity against double mutant [10]: moderate to strong activity | caspase 3/7 activity [11]: induced caspase 3 and 7 activity | surface levels of EGFR [18]: not observed | activity towards triple mutants compared with WT EGFR [12]: significantly more potent activity towards the mutants than WT EGFR | EGF accumulation in EEA1-positive early endosomes [19]: A similar effect was observed for EGFR WT cells but to a lesser degree | overall amount of EGFR pY1068 localized to EEA1-positive endosomes [19]: not in EGFR WT | EGFR phosphorylation/activation [2]: reduced EGFR phosphorylation/activation in PC9 ex19del/T790M/C797S triple mutant cells more strongly | phosphorylation of downstream signalling partners [2]: more potently reducing pAKT and pERK levels | activity against single mutant [14]: less effective | activity against single mutant [15]: less effective | organoid viability / growth [16]: potently affected the growth of PC9 triple mutant organoids | interaction of Shc1 with EGFR L858R/T790M/C797S (in words) [4]: robust, dose-dependent inhibition

C=CC(=O)Nc1cc(Nc2nccc(-c3cn(C)c4ccccc34)n2)c(OC)cc1N(C)CCN(C)C [osimertinib]
bait expression [5]: no effect of TKIs on bait expression | EGF accumulation in EEA1-positive early endosomes ([17]; 1 µM compound, 30 minutes EGF): had no effect | surface levels of EGFR [18]: not observed | reporter cell viability ([1]; EGFR WT and mutant bait cells): not due to a reduction in reporter cell viability | organoid viability / growth [16]: has no effect

CC(C)(C)c1cc(NC(=O)Nc2ccc(-c3cn4c(n3)sc3cc(OCCN5CCOCC5)ccc34)cc2)no1 [quizartinib]
interaction of Shc1 with EGFR L858R/T790M/C797S (in words) [4]: none were found to target the EGFR C797S triple mutant
